An excerpt weighted towards active compounds, which were near 2.3% of everything screened.
TAAR1 ag = human TAAR1 agonists, primary screen, Fluo-8 calcium fluorescence, CHO RD-HGA16 cells; activation, % at 3 µM; Trace amine-associated receptor 1 (Homo sapiens), Q96RJ0; hit rate 0.99% among 360,000; vehicle wells 0%, saturating PEA agonist 100%; AID 624467, 2012;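 active means activation above the mean activation of all test compounds in the run plus 3 SD, cut at about 38% in these data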
Target sequence (Q96RJ0 whole entry, looked up): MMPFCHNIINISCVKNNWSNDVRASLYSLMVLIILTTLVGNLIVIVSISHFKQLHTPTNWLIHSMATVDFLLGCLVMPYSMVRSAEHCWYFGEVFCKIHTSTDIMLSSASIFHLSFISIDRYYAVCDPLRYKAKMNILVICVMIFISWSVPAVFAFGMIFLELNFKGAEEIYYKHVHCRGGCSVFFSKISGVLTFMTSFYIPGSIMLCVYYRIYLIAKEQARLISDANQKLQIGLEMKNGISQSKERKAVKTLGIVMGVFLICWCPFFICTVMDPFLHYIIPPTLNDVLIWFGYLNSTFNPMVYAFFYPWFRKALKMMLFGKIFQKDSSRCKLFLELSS
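System: CHO RD-HGA16 cells carrying human TAAR1 plus Gα16; Incubation: 17-24 h seeding, 75 min 37 °C dye, 30 min RT; Measured by: Fluo-8 fluorescence, 5 s baseline then 140 s kinetic read; Control set: DMSO and PEA EC100; Replication: single well for each compound.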
OXTR potentiate = human OXTR potentiators, primary screen, fluorescence, CHO-OTR cells, Fluo-8 calcium; Oxytocin receptor (Homo sapiens), P30559; Fluo-8 calcium fluorescence, potentiator mode; 0% = oxytocin EC15, 100% = EC100; activation, % at 3 µM; hit rate 0.061% among 320,000;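 active means activation above that plate's cutoff, the mean activation of tested compounds plus 3 SD, cut at about 6.6% in these data, passing the limit was not always enough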
Target sequence (P30559 whole entry, looked up): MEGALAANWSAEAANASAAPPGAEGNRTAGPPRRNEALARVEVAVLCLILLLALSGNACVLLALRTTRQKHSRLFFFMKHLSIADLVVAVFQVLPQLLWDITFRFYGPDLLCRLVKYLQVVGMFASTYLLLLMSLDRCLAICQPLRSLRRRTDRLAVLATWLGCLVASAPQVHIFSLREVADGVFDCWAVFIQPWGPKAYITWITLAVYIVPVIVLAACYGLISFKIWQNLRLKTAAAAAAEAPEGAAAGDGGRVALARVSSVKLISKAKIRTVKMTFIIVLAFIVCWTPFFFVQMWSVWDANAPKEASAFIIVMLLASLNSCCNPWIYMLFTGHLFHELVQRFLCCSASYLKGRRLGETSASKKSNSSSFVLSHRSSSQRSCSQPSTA
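System: human OTR in CHO cells / Also added: sub-maximal oxytocin, roughly EC15 / Control set: EC15 oxytocin low, 75 nM oxytocin high / Schedule: 6 min compound pre-incubation at room temperature, 100 s kinetic read / Compound: single-point 3.0 µM / Replication: singlicate / Technique: Fluo-8 calcium dye fluorescence / Read-out basis: % activation of max/min ratio relative to oxytocin controls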
OXTR ag = human OXTR agonists, primary screen, fluorescence, CHO-OTR cells, Fluo-8 calcium | hit rate 0.32% among 320,000 | Oxytocin receptor (Homo sapiens), P30559 | activation, % at 3 µM | Fluo-8 calcium fluorescence; normalized: DMSO 0%, oxytocin 100%;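 active means activation above the mean of all tested compounds plus 3 SD, cutoff set per screening run, cut at about 20% in these data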;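 further: peak over basal fluorescence ratio from a 100 s FLIPR kinetic read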
V1aR counter = agonists of human V1a receptor, primary screen, counter-screen for OXTR agonist project, fluorescence, CHO-V1R cells; AID 2797, 2010; activation, % at 3 µM; Fluo-8 calcium fluorescence, agonist mode; 0% DMSO, 100% 3 nM vasopressin; hit rate 0.25% among 320,000;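 active means activation above the mean activation of all tested compounds plus 3 SD, per screening run, cut at about 20% in these data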;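 further: signal is peak over basal fluorescence ratio across a 100 second FLIPR read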
TAAR1 antagonist = human TAAR1 antagonists, primary screen, Fluo-8 calcium fluorescence, CHO RD-HGA16 cells. Trace amine-associated receptor 1 (Homo sapiens), Q96RJ0. antagonist. inhibition, % at 3 µM. hit rate 1.5% among 360,000. AID 624466, 2012;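 active means inhibition above a per-plate cutoff, the mean inhibition of test compounds on that plate plus 3 SD, cut at about 49% in these data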
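Test system: CHO RD-HGA16 cells bearing hTAAR1 | Reagent: β-PEA, EC80 | Compound dosing: 3 µM, single point | Schedule: Dye loading 75 min at 37 °C, then 30 min room temperature | Signal: Calcium fluorescence with Fluo-8 | Evaluation: Percent inhibition of PEA-evoked calcium signal, max/basal emission ratio | Control set: DMSO-only wells and EC80 β-PEA-stimulated wells | Repeats: Singlicate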
TAAR1 ag confirm = human TAAR1 agonists, retest of hits, confirmation, Fluo-8 calcium fluorescence, CHO RD-HGA16 cells; shares compounds with TAAR1 ag; scaled: DMSO 0%, maximal phenethylamine 100%; activation, % at 3 µM; hit rate 82% among 2,400;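 active means activation above a cutoff set at the run's mean compound activation plus 3 SD, cut at about 39% in these data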
Ga16 ag counter = nonselective calcium mobilization agonists, CHO-Ga16 cells, counter-screen for hTAAR1 agonist project, cell-based, fluorescence, CHO-Ga16 parental line; hit rate 50% among 2,400; Fluo-8 calcium fluorescence; normalized to maximal ATP response, DMSO zero; AID 651787, 2012; activation, % at 3 µM; shares compounds with TAAR1 ag;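 active means activation above the run cutoff, the mean activation over all tested wells plus 3 SD, cut at about 12% in these data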
TAAR1 desens = TAAR1 desensitization by agonist hits, confirmation, counter-screen for TAAR1 agonist project, cell-based, fluorescence, tachyphylaxis; shares compounds with TAAR1 ag; CHO RD-HGA16 hTAAR1, Fluo-8 calcium, beta-PEA response inhibition; inhibition, % at 3 µM; hit rate 46% among 2,400; AID 651951, 2012;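 active means inhibition above the run cutoff, the mean inhibition of all test compounds plus 3 SD, cut at about 49% in these data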;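 further: beta-PEA stimulus applied at its EC80; loss of beta-PEA calcium signal after compound pretreatment read as receptor desensitization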
Ga16 nonsel ant = inhibition of ATP-evoked calcium response in CHO-Ga16 cells, counter-screen for TAAR1 agonist project, cell-based, fluorescence; shares compounds with TAAR1 ag; CHO-Ga16 ATP-induced calcium, Fluo-8 fluorescence; inhibition, % at 3 µM; hit rate 39% among 2,400;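 active means inhibition above the plate's mean compound inhibition plus 3 SD, computed per plate, cut at about 22% in these data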
Each line names hits and unclear results; the compound was inactive in the other large screens (follow-up assays come after a bar, where shown).

COc1ccc(CN2C(=O)C(C)Nc3ncnc(N4CCN(c5ccccc5)CC4)c32)cc1 (centres undefined)	none
CC(=O)c1ccc2c3c(cccc13)C(=O)N(CCc1ccccc1)C2=O	none (no result: TAAR1 ag, TAAR1 antagonist) | Ga16 ag counter inactive | Ga16 nonsel ant inactive
COc1ccccc1CCNC(=O)C1CCCO1 (centres undefined)	TAAR1 ag 43 | TAAR1 ag confirm 73 | Ga16 ag counter inactive | TAAR1 desens inactive | Ga16 nonsel ant inactive
CCCOc1ccc(-c2c(C(=O)N/N=C/c3cccnc3)nnn2-c2nonc2N)cc1	none
CC1CCN(C(=O)Cn2c(=O)n(CCCC(=O)NCc3ccco3)c(=O)c3sccc32)CC1	none
CC(=O)Nc1cccc(C(=O)NNC(=O)c2n[nH]c(=O)c3ccccc23)c1	none
COc1cccc(-c2c(C(=O)N/N=C/c3ccc(C)s3)nnn2-c2nonc2N)c1	TAAR1 ag 64.6 | TAAR1 ag confirm 86.9 | Ga16 ag counter 43.8 | TAAR1 desens inactive | Ga16 nonsel ant inactive
Clc1ccc(-c2nc(N3CCCCC3)nc3ccccc23)cc1	none
Cn1c(CCN2CCCCC2)nc2cc(NC(=O)COc3ccc([N+](=O)[O-])cc3)ccc21	none
COc1ccc(C(=O)NC(=S)NNC(=O)c2ccc(C)cc2)cc1	TAAR1 ag 170, OXTR ag 82, V1aR counter 108, TAAR1 antagonist 106 | TAAR1 ag confirm 157 | Ga16 ag counter 124 | TAAR1 desens 105 | Ga16 nonsel ant 70
COc1ccc(-c2nnc(SCC(=O)N3CCc4ccccc4C3)o2)cc1	none
COc1ccc(C(=O)Nc2cccc3cccnc23)cc1OC	none
COc1ccc(OC)c(-c2cc(C3CCN(c4ncccc4[N+](=O)[O-])CC3)[nH]n2)c1	none
COC(=O)CN(c1ccc(OC)cc1)S(=O)(=O)c1ccc(OC)c(OC)c1	none
Cc1cccnc1CN1CCN(Cc2nc(Cc3cccc(F)c3)no2)CC1	none
CCCCN1Cc2cc(C(=O)c3cc(F)ccc3O)cnc2NC1=O	TAAR1 ag 82 | TAAR1 ag confirm 53 | Ga16 ag counter 24 | TAAR1 desens inactive | Ga16 nonsel ant inactive
Cc1c(C(=O)NCc2ccc3c(c2)OCO3)sc2nc(-c3ccccc3)cn12	none
Cc1ccc(Cn2c(SC(C)C(N)=O)nc3ccccc3c2=O)cc1 (centres undefined)	none
CC1CC(C)CN(C(=O)c2cccc(S(=O)(=O)NCc3ccccc3)c2)C1 (centres undefined)	TAAR1 ag 58 | TAAR1 ag confirm 50 | Ga16 ag counter inactive | TAAR1 desens inactive | Ga16 nonsel ant inactive
Cc1ccc(NS(=O)(=O)c2ccc(NC(=O)N3CCCCC3)cc2)cc1	TAAR1 ag 52 | TAAR1 ag confirm 46 | Ga16 ag counter 14 | TAAR1 desens inactive | Ga16 nonsel ant inactive
CCCCOc1ccc(Br)cc1/C(C)=N/NC1=NCCN1	TAAR1 ag 57.5 | TAAR1 ag confirm 65.5 | Ga16 ag counter inactive | TAAR1 desens inactive | Ga16 nonsel ant inactive
c1ccc2c(-c3ccc(OCCN4CCCCC4)cc3)c(-c3ccsc3)sc2c1	TAAR1 ag 47 | TAAR1 ag confirm 49 | Ga16 ag counter 25 | TAAR1 desens 51 | Ga16 nonsel ant 43
CC(=NCCc1ccccc1)C1=C(O)C(c2ccccc2)OC1=O (centres undefined)	TAAR1 ag 73 | TAAR1 ag confirm 77 | Ga16 ag counter inactive | TAAR1 desens inactive | Ga16 nonsel ant inactive
COC(=O)Cc1nc(Nc2ccccc2)sc1C	none
COc1ccc(-c2cc(C3CCN(Cc4cccc(C(F)(F)F)c4)CC3)[nH]n2)cc1	none
COc1cccc(NC(=O)Nc2ccc3c(c2)CCC3)c1	none
Cc1nc(N)c2c(Cc3cccc4ccccc34)nn(C(C)(C)C)c2n1	TAAR1 ag 47 | TAAR1 ag confirm 41 | Ga16 ag counter inactive | TAAR1 desens inactive | Ga16 nonsel ant inactive
CCc1ccc(C(=O)NCc2ccc(Cl)cc2)cc1	TAAR1 ag 65 | TAAR1 ag confirm inactive | Ga16 ag counter 21 | TAAR1 desens inactive | Ga16 nonsel ant inactive
CSc1ncccc1C(=O)Nc1ccc(OC(F)(F)F)cc1	none
COc1ccc(/C=C2\CCc3ccccc3C2=O)cc1CN1CCOCC1	none
COc1ccccc1NC(=O)Nc1nc(CC(=O)Nc2ccc(N(C)C)cc2)cs1	none
CC(=O)c1ccc(NC(=O)C2C3C=CC(C3=C(c3ccccc3)c3ccccc3)C2C(=O)O)cc1 (centres undefined)	TAAR1 ag 74.6 | TAAR1 ag confirm 101.6 | Ga16 ag counter 71.3 | TAAR1 desens inactive | Ga16 nonsel ant inactive
COc1cc(OC)c(-n2cc(-c3ccc(OC)c(OC)c3)[nH]c2=S)cc1Cl	TAAR1 ag 96 (no result: OXTR potentiate, OXTR ag, V1aR counter) | TAAR1 ag confirm inactive | Ga16 ag counter inactive | TAAR1 desens inactive | Ga16 nonsel ant inactive
CC(C)Nc1nc(Cl)nc(NC2CCCCC2)n1	none
C/C=C/c1ccc(OCC(O)CNCCc2ccc(OC)cc2)c(OC)c1 (centres undefined)	TAAR1 ag 63.5 | TAAR1 ag confirm 95.8 | Ga16 ag counter 28.6 | TAAR1 desens inactive | Ga16 nonsel ant inactive
CN(C)CCSc1nnc2[nH]c3ccccc3c2n1	TAAR1 ag 43.5 | TAAR1 ag confirm 83.1 | Ga16 ag counter inactive | TAAR1 desens inactive | Ga16 nonsel ant inactive

High-throughput results (PubChem)
